Calls of active or inactive are those of the source. The rule behind the calls is not given here.
How the values were obtained:
SH-SY5Y [1] = experiment: Cytotoxicity against SH-SY5Y cells assessed as cell viability upto 100 uM after 48 hrs by MTT method; format: functional, cell-based; details: Homo sapiens
Method in brief: (§1)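 SH-SY5Y human neuroblastoma cells exposed to compounds for 48 h; viability read by MTT; dose–response curves; highest concentration tested 100 μM.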

SH-SY5Y [2] = experiment: Cytotoxicity against SH-SY5Y cells assessed as cell viability above 10 uM after 48 hrs by MTT method; format: functional, cell-based; details: Homo sapiens; method in brief: as §1
SH-SY5Y [3] = experiment: Cytotoxicity against SH-SY5Y cells assessed as cell viability after 48 hrs by MTT method; format: functional, cell-based; details: Homo sapiens; method in brief: as §1
Tubulin (Homo sapiens) = Tubulin (Homo sapiens) (UniProt P68371+Q9H4B7+P0DPH7+P68366+Q13509+Q71U36+P04350+Q3ZCM7+P07437+P68363+Q9BQE3+Q6PEY2+Q13885+Q9BVA1+Q9BUF5); experiment: Induction of tubulin depolymerization after 16 hrs; format: protein-complex assay
Method in brief: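 Cells treated 16 h with tubulin-disrupting agents; proteins harvested in presence of paclitaxel to fix polymerized and unpolymerized tubulin; soluble (non-polymerized) and pellet (polymerized) fractions run on SDS-PAGE and immunoblotted with monoclonal mouse anti-tubulin antibody.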

SMILES	Activity (SH-SY5Y [1])	IC50 (SH-SY5Y [3]) [nM]	Activity (Tubulin (Homo sapiens))	other results
COc1cc(Cc2cnnn2Cc2ccc3c(c2)OCO3)cc(OC)c1OC	Not toxic	–	–	–
COc1cc(C(O)c2cnnn2Cc2ccc3c(c2)OCO3)cc(OC)c1OC (stereo unspecified)	Not toxic	–	–	–
COc1cc(Cn2nncc2Cc2ccc3c(c2)OCO3)cc(OC)c1OC	Not toxic	–	–	–
COc1cc2c(c(OC)c1OC)-c1cc3c(cc1Cn1nncc1C2)OCO3	–	–	–	Activity (SH-SY5Y [2]): Toxic
COc1cc2c(c(OC)c1OC)-c1cc3c(cc1Cc1cnnn1C2)OCO3	–	1100	–	–
COc1cc([C@@H]2c3cc4c(cc3[C@H](O)[C@H]3COC(=O)[C@H]23)OCO4)cc(OC)c1OC [PODOFILOX]	–	7	Active	–
COc1ccc(/C=C\c2cc(OC)c(OC)c(OC)c2)cc1O	–	–	Active	–
COc1cc(C2c3cc4c(cc3Cn3nncc32)OCO4)cc(OC)c1OC (racemic)	–	1500	Active	–
CC(=O)O[C@H]1C(=O)[C@@]2(C)[C@H]([C@H](OC(=O)c3ccccc3)[C@]3(O)C[C@H](OC(=O)[C@H](O)[C@@H](NC(=O)c4ccccc4)c4ccccc4)C(C)=C1C3(C)C)[C@]1(OC(C)=O)CO[C@@H]1C[C@@H]2O	–	–	inactive	–

— ChEMBL document CHEMBL1137455, “Replacement of the lactone moiety on podophyllotoxin and steganacin analogues with a 1,5-disubstituted 1,2,3-triazole via ruthenium-catalyzed click chemistry” (Bioorg Med Chem, 2007)
